Laboratory results reported in PMC5966020 (Journal of medicinal chemistry, 2018).
Where two headings read alike, the source gives them in different places. One block for each compound: values may come before it.

Tests used:
[1] = molecular target: T1, human recombinant MAGL (hMAGL) (Homo sapiens, UniProt Q99685); assay: human recombinant MAGL inhibition enzyme assay; format: biochemical
T1 sequence (Q99685 1-303): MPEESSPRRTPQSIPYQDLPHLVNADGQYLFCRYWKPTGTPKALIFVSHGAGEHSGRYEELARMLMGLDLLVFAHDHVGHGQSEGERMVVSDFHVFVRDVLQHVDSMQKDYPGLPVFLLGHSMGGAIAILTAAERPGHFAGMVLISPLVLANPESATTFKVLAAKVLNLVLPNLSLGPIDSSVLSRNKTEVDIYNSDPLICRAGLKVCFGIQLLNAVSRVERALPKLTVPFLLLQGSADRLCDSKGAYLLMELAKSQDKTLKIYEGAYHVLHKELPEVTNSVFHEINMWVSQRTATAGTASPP
Summary of the method: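 Commercial MAGL inhibitor screening kit with human recombinant enzyme, run per the manufacturer's instructions. JZL195 was the positive control. IC50 from dose-response curve fitting, averaged over 3–5 runs.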

[2] = LogP by shake flask method; format: physicochemical; details: n-octanol/water
Summary of the method: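 n-Octanol/water liquid-liquid partition ('shake flask'), following the OECD 107 guideline. Compound quantified in each phase by LC-MS; n = 3.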

ABHD12 = molecular target: T2, ABHD12 (Mus musculus, UniProt Q99LR1); assay: activity based protein profiling; format: biochemical; details: up to 10 μM concentration
T2 sequence (Q99LR1 1-398): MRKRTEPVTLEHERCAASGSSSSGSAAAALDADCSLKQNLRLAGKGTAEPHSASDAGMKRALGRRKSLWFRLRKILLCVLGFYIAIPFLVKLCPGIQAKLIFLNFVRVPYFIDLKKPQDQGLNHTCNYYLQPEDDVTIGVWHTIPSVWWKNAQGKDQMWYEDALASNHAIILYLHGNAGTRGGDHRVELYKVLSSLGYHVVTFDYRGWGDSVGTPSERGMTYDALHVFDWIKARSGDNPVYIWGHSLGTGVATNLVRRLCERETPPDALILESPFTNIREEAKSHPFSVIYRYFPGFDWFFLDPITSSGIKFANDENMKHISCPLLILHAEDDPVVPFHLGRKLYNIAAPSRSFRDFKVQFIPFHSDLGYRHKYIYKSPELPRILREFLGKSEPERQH
Summary of the method: (§1)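 Mouse brain membrane proteome (1 mg/mL) preincubated with DMSO or test compound (1 and 10 μM) for 30 min at 37 °C. FP-rhodamine (1 μM final) was then added for 1–180 min at room temperature. Samples were separated by SDS-PAGE and read by in-gel fluorescence. Band intensity is given relative to DMSO (100%). MJN110 was the positive control; 3 runs.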

rat brain MAGL [3] = molecular target: T3, rat brain MAGL (Rattus norvegicus, UniProt Q8R431); assay: [3H]2-OG hydrolysis assay; format: biochemical; details: for IC50: IC50, inhibition of [3H]2-OG hydrolysis, 0.5 μM [3H]2-OG; for pIC50 in [3H]2-OG assay: positive control
T3 sequence (Q8R431 1-303): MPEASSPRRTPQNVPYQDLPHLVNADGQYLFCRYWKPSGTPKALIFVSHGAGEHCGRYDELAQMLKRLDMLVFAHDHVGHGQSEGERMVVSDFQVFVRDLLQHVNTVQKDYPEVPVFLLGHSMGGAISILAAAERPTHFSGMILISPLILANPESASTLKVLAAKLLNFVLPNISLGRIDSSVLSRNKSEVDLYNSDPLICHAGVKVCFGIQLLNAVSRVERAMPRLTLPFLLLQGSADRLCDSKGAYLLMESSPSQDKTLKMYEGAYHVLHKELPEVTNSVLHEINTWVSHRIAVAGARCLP
Summary of the method: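 Rat brain preparation, test compound and buffer (10 mM Tris-HCl, 1 mM EDTA, pH 7.4) were preincubated 0–60 min. [3H]2-OG diluted with unlabelled 2-OG was then added to 0.5 μM final, with 0.125% w/v fatty acid-free BSA. Kinetics: no preincubation, 2 min incubation. Reversibility: 60 min preincubation, then 20-fold dilution. JZL184 was the positive control. Means of 3–4 runs.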

ABHD6 = molecular target: T4, ABHD6 (Mus musculus, UniProt Q8R2Y0); assay: activity based protein profiling; format: biochemical; details: up to 10 μM concentration
T4 sequence (Q8R2Y0 1-336): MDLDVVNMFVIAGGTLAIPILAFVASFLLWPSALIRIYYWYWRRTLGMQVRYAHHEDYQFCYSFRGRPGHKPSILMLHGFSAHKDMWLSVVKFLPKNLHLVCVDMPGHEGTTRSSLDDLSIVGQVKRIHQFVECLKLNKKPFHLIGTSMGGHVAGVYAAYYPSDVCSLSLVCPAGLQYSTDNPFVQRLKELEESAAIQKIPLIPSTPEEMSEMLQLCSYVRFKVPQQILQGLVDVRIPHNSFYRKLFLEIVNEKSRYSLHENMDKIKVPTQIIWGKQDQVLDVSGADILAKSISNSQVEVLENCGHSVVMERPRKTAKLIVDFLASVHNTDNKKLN
Summary of the method: as §1

FAAH = molecular target: T5, FAAH (Rattus norvegicus, UniProt P97612); assay: [3H]AEA hydrolysis assay; format: biochemical
T5 sequence (P97612 1-579): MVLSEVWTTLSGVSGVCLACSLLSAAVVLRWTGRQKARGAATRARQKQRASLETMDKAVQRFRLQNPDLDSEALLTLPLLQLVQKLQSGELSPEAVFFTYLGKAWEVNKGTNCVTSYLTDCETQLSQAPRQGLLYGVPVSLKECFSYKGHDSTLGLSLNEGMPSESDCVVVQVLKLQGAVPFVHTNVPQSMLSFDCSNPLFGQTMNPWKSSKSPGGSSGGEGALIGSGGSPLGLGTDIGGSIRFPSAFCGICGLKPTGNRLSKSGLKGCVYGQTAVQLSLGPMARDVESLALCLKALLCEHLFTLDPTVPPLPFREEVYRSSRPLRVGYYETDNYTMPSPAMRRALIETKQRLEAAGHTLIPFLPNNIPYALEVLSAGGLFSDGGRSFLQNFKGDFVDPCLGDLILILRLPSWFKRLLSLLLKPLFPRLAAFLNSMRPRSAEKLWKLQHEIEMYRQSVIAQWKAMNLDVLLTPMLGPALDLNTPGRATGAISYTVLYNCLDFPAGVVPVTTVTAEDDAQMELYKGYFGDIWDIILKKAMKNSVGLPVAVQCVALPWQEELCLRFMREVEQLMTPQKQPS

CB2 = CB2 (Homo sapiens, UniProt P34972); assay: CB2 receptor agonist and antagonist assays; format: cell-based; details: up to 30 μM concentration
CB2, sequence (P34972 whole entry, species assumed): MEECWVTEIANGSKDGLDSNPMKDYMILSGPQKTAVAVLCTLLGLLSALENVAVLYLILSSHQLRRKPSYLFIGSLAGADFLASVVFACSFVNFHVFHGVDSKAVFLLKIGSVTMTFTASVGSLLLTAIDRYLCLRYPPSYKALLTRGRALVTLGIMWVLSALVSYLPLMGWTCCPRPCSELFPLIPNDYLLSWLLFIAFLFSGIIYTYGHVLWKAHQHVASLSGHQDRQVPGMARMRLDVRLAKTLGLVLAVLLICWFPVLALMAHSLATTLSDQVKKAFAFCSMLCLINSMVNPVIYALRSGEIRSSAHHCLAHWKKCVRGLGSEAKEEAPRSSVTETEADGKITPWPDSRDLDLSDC
Summary of the method: (§2)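 Run by the NIMH Psychoactive Drug Screening Program to its published protocols, in agonist and antagonist formats. CP55940 was the agonist control at both receptors. Rimonabant was the CB1 antagonist control and SR144528 the CB2 antagonist control. Dose-response curves were generated, averaged over 3–5 runs.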

CB1 = CB1 (Homo sapiens, UniProt P21554); assay: CB1 receptor agonist and antagonist assays; format: cell-based; details: up to 30 μM concentration
CB1, sequence (P21554 whole entry, species assumed): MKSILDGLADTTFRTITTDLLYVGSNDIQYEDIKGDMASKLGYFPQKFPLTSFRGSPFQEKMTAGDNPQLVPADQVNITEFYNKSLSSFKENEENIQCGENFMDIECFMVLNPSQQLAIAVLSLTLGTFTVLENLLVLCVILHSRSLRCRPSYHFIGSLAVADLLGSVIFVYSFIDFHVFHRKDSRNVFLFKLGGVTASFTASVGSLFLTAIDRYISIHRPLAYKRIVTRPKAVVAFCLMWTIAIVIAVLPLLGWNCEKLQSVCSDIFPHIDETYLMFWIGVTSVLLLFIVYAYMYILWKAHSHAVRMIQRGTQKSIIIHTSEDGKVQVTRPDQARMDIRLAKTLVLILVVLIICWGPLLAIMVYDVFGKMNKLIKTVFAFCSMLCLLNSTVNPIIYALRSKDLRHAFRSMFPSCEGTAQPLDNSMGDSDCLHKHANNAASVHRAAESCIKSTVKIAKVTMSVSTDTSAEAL
Summary of the method: as §2

brain = assay: PET brain uptake of 19; details: in vivo
rat brain MAGL [4] = molecular target: T3, rat brain MAGL; details: read-out: IC50, inhibition of [3H]2-OG hydrolysis, cited from earlier work

SMILES: O=C(OC(C(F)(F)F)C(F)(F)F)N1CC(c2nc(-c3ccc(F)cc3)no2)C1 [Compound 8, 1,1,1,3,3,3-hexafluoropropan-2-yl 3-(3-(4-fluorophenyl)-1,2,4-oxadiazol-5-yl)azetidine-1-carboxylate]
- IC50 [1]: 13.4 nM
- logP [2]: 1.45 ± 0.01

- logP [2]: 1.42 ± 0.11
SMILES: O=C(OC(C(F)(F)F)C(F)(F)F)N1CC(c2nc(-c3cccc(F)c3)no2)C1 [Compound 9, 1,1,1,3,3,3-hexafluoropropan-2-yl 3-(3-(3-fluorophenyl)-1,2,4-oxadiazol-5-yl)azetidine-1-carboxylate]

- interaction with ABHD12 (ABHD12): No significant interactions
- IC50 [1]: 12.7 nM
- Ki (rat brain MAGL [3]): 1.03 nM
- time-dependency of inhibition (rat brain MAGL [3]; 0.2, 0.6 and 1 nM inhibitor): time-dependent inhibition
- IC50 (rat brain MAGL [3]; 60 min of pre-incubation): 0.68 nM
- IC50 (rat brain MAGL [3]; without pre-incubation): 3.9 nM
- binding mechanism (rat brain MAGL [3]; dilution experiments and ABPP time course): irreversible binding mechanism
- interaction with ABHD6 (ABHD6): No significant interactions
- selectivity towards MAGL over FAAH (FAAH): 30–50 fold
- interaction with CB2 (CB2): No significant interactions
- logP [2]: 1.23 ± 0.1
- interaction with CB1 (CB1): No significant interactions
SMILES: COc1ccc(-c2noc(C3CN(C(=O)OC(C(F)(F)F)C(F)(F)F)C3)n2)cc1 [Compound 10, 1,1,1,3,3,3-hexafluoropropan-2-yl 3-(3-(4-methoxyphenyl)-1,2,4-oxadiazol-5-yl)azetidine-1-carboxylate]

- logP [2]: 1.17 ± 0.14
SMILES: COc1cccc(-c2noc(C3CN(C(=O)OC(C(F)(F)F)C(F)(F)F)C3)n2)c1 [Compound 11, 1,1,1,3,3,3-hexafluoropropan-2-yl 3-(3-(3-methoxyphenyl)-1,2,4-oxadiazol-5-yl)azetidine-1-carboxylate]

SMILES: O=C(OC(C(F)(F)F)C(F)(F)F)N1CC(c2nc(-c3ccc(F)cc3)no2)C1 [Compound 19, ^11C-carbonyl labeled 1,1,1,3,3,3-hexafluoropropan-2-yl 3-(3-(4-fluorophenyl)-1,2,4-oxadiazol-5-yl)azetidine-1-carboxylate]
- peak SUV in brain (brain): ca. 1.4 SUV

SMILES: O=C(Oc1ccc([N+](=O)[O-])cc1)N1CCC(C(O)(c2ccc3c(c2)OCO3)c2ccc3c(c2)OCO3)CC1 [JZL184]
- pIC50 in [3H]2-OG assay (rat brain MAGL [3]; 60 min preincubation): 8.24±0.02
- pIC50 in [3H]2-OG assay (rat brain MAGL [3]; without preincubation): 6.46±0.04
- IC50 (rat brain MAGL [4]; preincubation 0 min): 350 nM
- IC50 (rat brain MAGL [4]; preincubation 30 min): 12 nM
- IC50 (rat brain MAGL [4]; preincubation 60 min): 5.8 nM

SMILES: O=C(Oc1ccc([N+](=O)[O-])cc1)N1CCN(Cc2cccc(Oc3ccccc3)c2)CC1 [JZL195, reference compound]
- block of human recombinant MAGL hydrolysis ([1]; 4.4 μM, positive control): completely blocked
